Laboratory results reported in ChEMBL document CHEMBL3588752, “Synthesis and in Vitro Anticancer Activity of the First Class of Dual Inhibitors of REV-ERBβ and Autophagy” (J Med Chem, 2015).
The source made the active and inactive calls. No cut-off for these calls is given here.

Assays:
[1] = tested on: BT-474; experiment: Cytotoxicity against human BT474 cells assessed as reduction in cell number incubated for 72 hrs; assay type: functional, cell-based; details: BT-474, 72 h
In short: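 Cells seeded at 2000/well and left overnight, then exposed 72 h to seven 3-fold serial dilutions from 100 µM. Cell number read by CyQUANT DNA dye (independent of metabolism), relative to vehicle as 100%. BT-474 grown in high-glucose DMEM, 4 mM L-glutamine, 10% FBS, 0.25 mM pyruvate.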

[2] = tested on: HMEC; experiment: Cytotoxicity against HMEC cells assessed as reduction in cell number incubated for 72 hrs; assay type: cell-based; details: Homo sapiens
[3] = molecular target: T1, Nuclear receptor subfamily 1 group D member 2 (Homo sapiens) (UniProt Q14995); experiment: Inhibition of REV-ERBbeta (unknown origin) expressed in HEK293 cells incubated for 24 hrs assessed as inhibition of receptor-mediated transcriptional repression by REV-ERB luciferase reporter assay; assay type: cell-based
T1 sequence (whole entry): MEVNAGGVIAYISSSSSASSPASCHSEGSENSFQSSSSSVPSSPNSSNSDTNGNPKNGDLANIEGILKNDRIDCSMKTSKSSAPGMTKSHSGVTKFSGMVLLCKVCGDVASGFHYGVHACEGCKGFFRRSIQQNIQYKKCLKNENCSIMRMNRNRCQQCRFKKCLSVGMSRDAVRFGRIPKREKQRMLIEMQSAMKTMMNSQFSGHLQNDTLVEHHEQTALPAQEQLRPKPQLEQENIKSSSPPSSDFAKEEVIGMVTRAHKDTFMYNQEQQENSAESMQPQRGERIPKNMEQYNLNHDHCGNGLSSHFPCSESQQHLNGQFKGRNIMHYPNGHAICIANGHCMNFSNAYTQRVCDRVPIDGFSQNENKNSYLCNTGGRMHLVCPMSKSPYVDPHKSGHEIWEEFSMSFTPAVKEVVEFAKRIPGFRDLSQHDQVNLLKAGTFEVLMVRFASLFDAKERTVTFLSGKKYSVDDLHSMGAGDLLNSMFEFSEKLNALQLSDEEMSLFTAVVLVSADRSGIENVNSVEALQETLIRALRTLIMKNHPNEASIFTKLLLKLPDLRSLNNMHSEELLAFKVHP
In short: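 HEK-293 co-transfected with a REV-ERBβ expression plasmid and a reporter with two REV-ERB response elements driving Cypridina luciferase. Compounds added the next day; luciferase activity read after 24 h. IC50 from concentration–response plots, mean ± SEM, N ≥ 6.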

[4] = tested on: BT-474; experiment: Inhibition of autophagy in human BT474 cells assessed as increase in LC3-II protein levels at 10 uM by immunoblot method; assay type: functional, cell-based
In short: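 BT-474 exposed 4 h at 10 µM. Protein extracted in RIPA buffer and immunoblotted for LC3B and GAPDH in TBS-T with 5% BSA. HRP secondary at 1:20000, ECL detection. Band densitometry reported as LC3B/GAPDH ratio.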

[5] = molecular target: T1, Nuclear receptor subfamily 1 group D member 2 (Homo sapiens); experiment: Inhibition of REV-ERBbeta in human BT474 cells assessed as increase in BMAL1 expression at 10 uM incubated for 16 hrs by immunoblot method; details: BT-474
[6] = Toxicity against human BT474 cells assessed as reduction in cell number at 10 uM incubated for 16 hrs; assay type: cell-based; details: bt-474, 16 h
[7] = tested on: BT-474; experiment: Lysosomotropic activity in human BT474 cells assessed as […] incubated for 24 hrs by lysosomotropy assay; assay type: functional, cell-based; details: BT-474, 24 h
In short: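 Seeded at 2000 cells/well overnight, then treated. Lysosomal staining (LysoTracker fluorescence) measured 24 h post-treatment. IC50 from concentration–response plots, mean ± SEM, N ≥ 6.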

Row | SMILES | IC50 [1] [µM] | IC50 [2] [µM] | further results
1 | CC(NCc1ccc(O)c(CN2CCN(C)CC2)c1)c1ccccc1F (stereo unspecified) | > 100 |  | 
2 | CN1CCN(Cc2cc(C(=O)NC3(c4ccccc4F)CCCC3)ccc2O)CC1 | > 100 |  | 
3 | CCN(CC)Cc1cc(CNC2(c3ccccc3F)CCCC2)ccc1O | > 100 |  | 
4 | Oc1ccc(CNC2(c3ccccc3F)CCCC2)cc1CN1CCNCC1 | 31.9 | > 100 | 
5 | CN1CCN(Cc2cccc(CNC3(c4ccccc4F)CCCC3)c2)CC1 | 34 | > 100 | 
6 | CC1CCC(Cc2cccc(CNC3(c4ccccc4F)CCCC3)c2)CC1 (mixture of isomers) | > 100 |  | 
7 | Oc1ccc(CNC2(c3ccccc3F)CCCC2)cc1CN1CCOCC1 | > 100 |  | 
8 | CN1CCN(Cc2cc(CNC3(c4ccc(F)cc4)CCCC3)ccc2O)CC1 | 9.41 | > 100 | inhibition [3]: Active; inhibition [4]: Active; inhibition [5]: Active; Activity [6]: Non-toxic; IC50 [7]: 10 µM
9 | CN1CCC(Cc2cccc(CNC3(c4ccccc4F)CCCC3)c2)CC1 | 15.5 | > 100 | inhibition [3]: Active; inhibition [4]: Active; inhibition [5]: Active; Activity [6]: Non-toxic; IC50 [7]: 10 µM
10 | COc1ccc(CNC2(c3ccccc3F)CCCC2)cc1CN1CCN(C)CC1 | > 100 |  | 
11 | CN1CCN(Cc2cc(CN(C)C3(c4ccccc4F)CCCC3)ccc2O)CC1 | > 100 |  | 
12 | Fc1ccccc1C1(NCc2cccc(CN3CCCCC3)c2)CCCC1 | 40 | > 100 | 
13 | CC(=O)N1CCN(Cc2cc(CNC3(c4ccccc4F)CCCC3)ccc2O)CC1 | > 100 |  | 
14 | Oc1ccc(CNC2(c3ccccc3F)CCCC2)cc1CN1CCCCC1 | 35.6 | > 100 | 
15 | CN1CCN(Cc2ccc(CNC3(c4ccccc4F)CCCC3)cc2)CC1 | > 100 |  | 
